Screening results (PubChem)
Pemphigus Ab inh – inhibitors of pemphigus antibody binding to human desmoglein-3; 310,000 compounds, 0.48% hits; P32926; binding (percent of control), % at 10 µM; DSG3-coupled beads, scFv-anti-DSG3-GFP binding, flow cytometry; active compounds read low; AID 588358;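 active = binding more than 3 SD below its plate's average and above zero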;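 note: hits lower antibody fragment binding to DSG3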
MBD2 inh – MBD2-methylated oligo binding inhibition | AID 686964 | TR-FRET, MBD2 binding to methylated oligonucleotide | Q9UBB5 | 370,000 compounds, 0.31% hits | inhibition, % at 4.4 µM; in the data active = inhibition above about 13%
Target sequence (Q9UBB5 whole entry, looked up): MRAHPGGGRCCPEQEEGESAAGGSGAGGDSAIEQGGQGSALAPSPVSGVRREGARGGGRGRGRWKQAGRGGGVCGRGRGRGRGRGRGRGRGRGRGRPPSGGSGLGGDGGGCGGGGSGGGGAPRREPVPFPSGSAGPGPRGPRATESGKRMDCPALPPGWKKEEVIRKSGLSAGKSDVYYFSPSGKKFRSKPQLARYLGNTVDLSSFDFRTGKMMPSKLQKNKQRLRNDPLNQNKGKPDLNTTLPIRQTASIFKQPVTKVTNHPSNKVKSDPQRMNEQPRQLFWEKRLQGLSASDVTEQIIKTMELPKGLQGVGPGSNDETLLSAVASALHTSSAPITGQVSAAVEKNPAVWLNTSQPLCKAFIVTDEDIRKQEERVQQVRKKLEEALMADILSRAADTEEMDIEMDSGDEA
UHRF1 binding – human UHRF1 methylated DNA binding inhibitors | inhibition, % at 4.4 µM | 370,000 compounds, 0.75% hits | AID 687016 | UHRF1 binding to methylated oligo, TR-FRET;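 note: UHRF1 SRA domain binding a hemimethylated CpG hairpin DNA probe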
HCV NS3 hel inh – inhibitors of Hepatitis C virus NS3 helicase; AID 1800; 290,000 compounds, 0.56% hits; inhibition, % at 10.9 µM; NS3 helicase DNA unwinding, Cy5 molecular beacon fluorescence;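 active = inhibition above the mean of all tested compounds plus 3 SD, set per campaign, cut at about 35% in these data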
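assay system = NS3 helicase fragment of HCV | buffer or medium = MOPS pH 6.5, MgCl2, DTT, Tween20, BSA | timing = 60 min unwinding reaction at 25 °C after ATP addition | signal = Cy5 beacon fluorescence read at start and 1 h | read-out basis = % inhibition of unwinding | control set = low DMSO, high thioflavine S at 110 µM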
DNMT1 block – DNMT1 (human) enzyme inhibition. P26358. DNMT1 molecular beacon, Hinp1I cleavage, fluorescence. inhibition (reported as % activation of signal), % at 10 µM. 360,000 compounds, 0.83% hits; in the data active = inhibition above about 50%
SUMO1-SIM PPI – modulators of human SUMO1-mediated protein-protein interactions. AID 602429. inhibition, % at 20 µM. 360,000 compounds, 0.33% hits. SUMO1 binding to a labelled peptide, TR-FRET, 1 h; in the data active = inhibition above about 37%
Target sequence (P63165 whole entry, looked up): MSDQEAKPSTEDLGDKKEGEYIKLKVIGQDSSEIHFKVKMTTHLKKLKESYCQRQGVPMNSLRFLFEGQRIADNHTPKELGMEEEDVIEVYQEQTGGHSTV
Beacon interf DR – beacon fluorescence artifact, dose response counter-screen. IC50, µM. shares compounds with DNMT1 block. molecular beacon fluorescence, spectral interference counter-screen. 200 tested, under 10 active; call rule not given here
DNMT1 inh conf – DNMT1 inhibition confirmation, single concentration. shares compounds with DNMT1 block. DNMT1 molecular beacon HinP1I cleavage, fluorescence. inhibition, % at 10 µM. 2,300 compounds, 8% hits. AID 602385;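 active = average inhibition of at least 30% in the single-concentration confirmation test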
Beacon interf – counter-screen for DNMT1 inhibitors: spectral interference; shares compounds with DNMT1 block; DNMT1 molecular beacon spectral interference counterscreen, fluorescence 485/520; activation (fluorescence interference), % at 10 µM; 2,300 compounds, 1% hits; AID 602387;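 active = activation of at least 30% at 10 µM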;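 note: DNMT1 catalytic domain with a HinP1I cleavage step and a FAM/dabcyl DNA beacon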
UHRF1 ctr MBD2 – UHRF1 methyl-oligo binding inhibition as MBD2 counter-screen; shares compounds with MBD2 inh; UHRF1 binding to methylated oligonucleotide, TR-FRET; inhibition, % at 4.4 µM; 1,000 compounds, 25% hits; AID 720530;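 note: UHRF1 SRA domain binding a labeled hemimethylated CpG hairpin DNA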
MBD2 confirm – MBD2-DBD methyl-DNA binding inhibition, TR-FRET confirmation; inhibition, % at 4.4 µM; TR-FRET MBD2-DBD binding to methylated oligonucleotide; 1,000 compounds, 26% hits; shares compounds with MBD2 inh; AID 720531; in the data active = inhibition above about 14%
Hits are given with their value. In the library only some 2.5% were active in any assay of this set; here they are far more common. Cut-off read from the data, not from the text of the source, unless noted: active = inhibition above about 21%; inactive = the rest.

`Cn1cccc1Cc1nnc(SCC(=O)NCC2CCCO2)n1CCc1ccccc1` (stereo not drawn) gave Pemphigus Ab inh inactive, MBD2 inh inactive, UHRF1 binding inactive, HCV NS3 hel inh inactive, DNMT1 block inactive and SUMO1-SIM PPI inactive.
CCOc1ccccc1NC(=O)CCS(=O)(=O)c1ccc(OC)cc1 was read as Pemphigus Ab inh inactive, MBD2 inh inactive, UHRF1 binding inactive, HCV NS3 hel inh inactive, DNMT1 block inactive and SUMO1-SIM PPI inactive.
`O=C(COC(=O)Cc1ccc(Cl)cc1Cl)NCc1ccccc1` gave Pemphigus Ab inh inactive, MBD2 inh inactive, UHRF1 binding inactive, DNMT1 block inactive and SUMO1-SIM PPI inactive.
For O=C(Cc1coc2cc3c(cc12)CCC3)OCc1cc(=O)n2c(n1)sc1ccccc12 the results were MBD2 inh 16.3, UHRF1 binding inactive, HCV NS3 hel inh inactive, DNMT1 block 84.8, SUMO1-SIM PPI inactive, DNMT1 inh conf inactive, Beacon interf inactive, UHRF1 ctr MBD2 inactive and MBD2 confirm 14.1.
For CCOC(=O)C1=C(c2ccccc2)NC(=S)NC1c1cc([N+](=O)[O-])ccc1OC (stereo not drawn) the results were Pemphigus Ab inh inactive, MBD2 inh inactive, UHRF1 binding inactive, HCV NS3 hel inh inactive, DNMT1 block inactive and SUMO1-SIM PPI inactive.
O=C1CC(=O)N(Cc2ccco2)C(=O)N1 was read as Pemphigus Ab inh inactive, MBD2 inh 64, UHRF1 binding 93, HCV NS3 hel inh inactive, DNMT1 block 109, SUMO1-SIM PPI inactive, Beacon interf DR inactive, DNMT1 inh conf 105, Beacon interf inactive, UHRF1 ctr MBD2 100 and MBD2 confirm 74.
Screening O=C(Cn1cnc2scc(-c3cccc([N+](=O)[O-])c3)c2c1=O)NCc1ccco1 returned Pemphigus Ab inh inactive, MBD2 inh 23.8, UHRF1 binding inactive, HCV NS3 hel inh inactive, DNMT1 block 82.9, SUMO1-SIM PPI inactive, DNMT1 inh conf inactive, Beacon interf inactive, UHRF1 ctr MBD2 23.3 and MBD2 confirm 17.1.
Screening CN(C)c1ccc(-c2ccnc3c2CC(C)(C(=O)NCC2CCOCC2)O3)cc1 (stereo not drawn) returned MBD2 inh inactive, UHRF1 binding inactive, DNMT1 block 58.7, SUMO1-SIM PPI inactive, DNMT1 inh conf inactive and Beacon interf inactive.
`COc1ccc(S(=O)(=O)N2CCN(C(=O)c3cc4c(s3)CCC4)CC2)cc1` gave Pemphigus Ab inh inactive, MBD2 inh 22, UHRF1 binding 46, DNMT1 block 100, SUMO1-SIM PPI inactive, Beacon interf DR inactive, DNMT1 inh conf 40, Beacon interf inactive, UHRF1 ctr MBD2 46 and MBD2 confirm 43.
Cc1nn2c(N3CCCC3)cc(C(C)C)nc2c1-c1ccccc1 was read as Pemphigus Ab inh inactive, MBD2 inh inactive, UHRF1 binding inactive, HCV NS3 hel inh inactive, DNMT1 block inactive and SUMO1-SIM PPI inactive.
For O=C(O)Cc1ccc(NC(=O)Nc2cccc(Cl)c2)cc1 the results were Pemphigus Ab inh inactive, MBD2 inh inactive, UHRF1 binding inactive, HCV NS3 hel inh inactive, DNMT1 block inactive and SUMO1-SIM PPI inactive.
Screening O=C1Cc2cccc(=O)c(O)c2C(=O)O1 returned Pemphigus Ab inh inactive, MBD2 inh 13.2, UHRF1 binding 27.6, DNMT1 block 80.8, SUMO1-SIM PPI inactive, DNMT1 inh conf inactive, Beacon interf inactive, UHRF1 ctr MBD2 27.7 and MBD2 confirm inactive.
COC(=O)c1ccc(NC(=O)C2CCCN2S(=O)(=O)c2ccc(OC)cc2)cc1 (stereo not drawn) was read as Pemphigus Ab inh inactive, MBD2 inh inactive, UHRF1 binding inactive, HCV NS3 hel inh inactive, DNMT1 block inactive and SUMO1-SIM PPI inactive.
Screening COc1ccc(CN2CCN(Cc3ccccc3C(F)(F)F)CC2)c(OC)c1 returned Pemphigus Ab inh inactive, MBD2 inh inactive, UHRF1 binding inactive, HCV NS3 hel inh inactive, DNMT1 block inactive and SUMO1-SIM PPI inactive.
CC(C)Oc1ccc(C(=O)Nc2ccc(N3CCN(C(=O)c4ccco4)CC3)cc2)cc1 was read as Pemphigus Ab inh inconclusive, MBD2 inh inactive, UHRF1 binding inactive, HCV NS3 hel inh inactive, DNMT1 block inactive and SUMO1-SIM PPI inactive.
Screening COC(=O)Cc1[nH]n(-c2nc3ccccc3s2)c(=O)c1C(C)=O returned Pemphigus Ab inh inactive, MBD2 inh inactive, UHRF1 binding inactive, HCV NS3 hel inh inactive, DNMT1 block inactive and SUMO1-SIM PPI inactive.
O=C(OCc1cc(=O)n2c(n1)sc1ccccc12)c1cccc(O)c1 was read as Pemphigus Ab inh inactive, MBD2 inh 13.4, UHRF1 binding inactive, HCV NS3 hel inh inactive, DNMT1 block 98.1, SUMO1-SIM PPI inactive, DNMT1 inh conf inactive, Beacon interf inactive, UHRF1 ctr MBD2 21.0 and MBD2 confirm 17.9.
Cc1ccc(NC(=O)c2cc(NC(=O)/C=C\C(=O)O)ccc2N2CCCCC2)cc1 was read as Pemphigus Ab inh inactive, MBD2 inh inactive, UHRF1 binding inactive, HCV NS3 hel inh inactive, DNMT1 block inactive and SUMO1-SIM PPI inactive.
`Cc1ccc(NC(=O)CN(C)C(=O)c2cccc(-n3cccc3)c2)cc1` gave Pemphigus Ab inh inactive, MBD2 inh 36, UHRF1 binding 77, DNMT1 block 100, SUMO1-SIM PPI 48, Beacon interf DR inactive, DNMT1 inh conf 34, Beacon interf inactive, UHRF1 ctr MBD2 66 and MBD2 confirm 47.
Screening COc1ccc(NC(=O)CN(C)C(=O)c2cccc(-n3cccc3)c2)cc1 returned Pemphigus Ab inh inactive, MBD2 inh 33, UHRF1 binding 58, DNMT1 block 83, SUMO1-SIM PPI inactive, DNMT1 inh conf inactive, Beacon interf inactive, UHRF1 ctr MBD2 43 and MBD2 confirm 38.
`COC(=O)c1cnc2c(c1C(=O)OC)c(=O)n(C)c(=O)n2C` gave Pemphigus Ab inh inactive, MBD2 inh inactive, UHRF1 binding inactive, HCV NS3 hel inh inactive, DNMT1 block inactive and SUMO1-SIM PPI inactive.
`O=C(COC(=O)c1cncc(Br)c1)NCc1ccco1` gave Pemphigus Ab inh inactive, MBD2 inh 13.7, UHRF1 binding 43.8, HCV NS3 hel inh inactive, DNMT1 block 102.2, SUMO1-SIM PPI 63.2, DNMT1 inh conf inactive, Beacon interf inactive, UHRF1 ctr MBD2 26.3 and MBD2 confirm 13.9.
Cc1ccccc1-c1nnnn1C1CCS(=O)(=O)C1 (stereo not drawn) was read as Pemphigus Ab inh inactive, MBD2 inh inactive, UHRF1 binding inactive, HCV NS3 hel inh inactive, DNMT1 block inactive and SUMO1-SIM PPI inactive.
